Results: ChEMBL document CHEMBL6071141, “In vitro and in vivo evaluation of Bombesin-MMAE conjugates for targeted tumour therapy” (Eur J Med Chem, 2024)
Active and inactive are the calls of the source. The calls are words filed in the database; no cut-off is given here. Numbered stars: 1 amine (or outer) side, 2 acyl side, 3 side chain; on linkers, the order of the positions; unused ones are H or OH. Bridge positions count the residues as written; N and C are the ends. Square brackets hold non-standard residues; d marks the D form. Peptide text beside a SMILES is read from it. I, II: the chains in the order shown. * marks the point of attachment. Hexanoyl(6-succinimido-3yl) = O=C1CC([*:1])C(=O)N1CCCCCC(=O)[*:2]; Dolaproine = CO[C@@H]([C@@H]1CCCN1)[C@@H](C)C(=O)O; X2 = O=C([C@H](CC1=CSC2C=CC=CC12)N[*:1])[*:2]; Dil = CC[C@H](C)[C@H](NC)[C@@H](CC(=O)O)OC; PABC = O=C(OCc1ccc(N[*:1])cc1)[*:2]; X3 = C[C@@H](N*)[C@@H](O)c1ccccc1; Cit = NC(=O)NCCC[C@H](N)C(=O)O; PEG4 = NCCOCCOCCOCCOCCC(=O)O; NMeV = CN[C@H](C(=O)O)C(C)C; Nle = CCCC[C@H](N)C(=O)O

Legend:
[1] = biological target: T1, Gastrin-releasing peptide receptor (Homo sapiens, UniProt P30550); assay: Displacement of 125 I- [Tyr4] from bombesin receptor 2 in human MDA-MB-231 cells assessed as inhibition by radioligand displacement assay; assay type: cell-based
Method in brief: (§1)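 Competition binding on membrane preparations from PC-3 or MDA-MB-231 cells against ¹²⁵I-[Tyr⁴]-bombesin, with conjugates at 10 μM–10 pM. IC50 was taken as the concentration giving 50 % inhibition of tracer binding.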

[2] = Cytotoxicity against human cells MDA-MB-231 assessed as inhibition of cell growth incubated for 72 hrs by CellTiter 96 aqueous assay; assay type: toxicity, cell-based; conditions: MDA-MB-231 cells
Method in brief: (§2)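 PC-3 or MDA-MB-231 cells were treated the day after seeding with serial dilutions, from 2000 nM for conjugates and 100 nM for MMAE, for 72 h. Then the assay was stopped, or run 72 h more after a medium change (single) or re-treatment (double). Controls got 0.05 % DMSO. Read-out was MTS absorbance at 490 nm after 90 min. IC50 by non-linear regression; ≥2 experiments, triplicates.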

[3] = Drug uptake in mouse kidney at ip administration xenografted with human PC-3 cells measured upto 24 hrs by LC-HRMS; assay type: ADME, organism-based; conditions: in vivo
Method in brief: (§3)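 Mice bearing PC-3 xenografts received a single 2 mg/kg i.p. dose. Blood, tumour, liver, kidneys, heart, lungs and pancreas were collected at 1, 6 and 24 h and pooled per group. Tissues were homogenised in water (1:2 w/v) and centrifuged. Released MMAE was measured by LC-HRMS and expressed as %ID/g (n = 3).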

[4] = Cytotoxicity against human MDA-MB-231 cells assessed as inhibition of cell growth incubated for 72 hrs and followed by treated with compound continued incubation for further 72 hrs (double treatment) after retreatment of compound by CellTiter 96 aqueous assay; assay type: toxicity, cell-based; method in brief: as §2
[5] = Drug uptake in mouse liver at ip administration xenografted with human PC-3 cells measured upto 24 hrs by LC-HRMS; assay type: ADME, organism-based; conditions: in vivo; method in brief: as §3
[6] = Cytotoxicity against human PC-3 cells assessed as inhibition of cell growth incubated with compound for 72 hrs followed by further incubated for 72 hrs (single treatment) by CellTiter 96 aqueous assay; assay type: toxicity, cell-based; method in brief: as §2
[7] = Cytotoxicity against human PC-3 cells assessed as inhibition of cell growth incubated for 72 hrs by CellTiter 96 aqueous assay; assay type: toxicity, cell-based; method in brief: as §2
[8] = Cytotoxicity against human MDA-MB-231 cells assessed as inhibition of cell growth incubated with compound for 72 hrs followed by further incubated for 72 hrs (single treatment) by CellTiter 96 aqueous assay; assay type: toxicity, cell-based; method in brief: as §2
[9] = Drug uptake in mouse lungs at ip administration xenografted with human PC-3 cells measured upto 24 hrs by LC-HRMS; assay type: ADME, organism-based, Lung; conditions: in vivo; method in brief: as §3
[10] = Drug uptake in mouse blood at ip administration xenografted with human PC-3 cells measured upto 24 hrs by LC-HRMS; assay type: ADME, organism-based; conditions: in vivo; method in brief: as §3
[11] = Drug uptake in mouse heart at ip administration xenografted with human PC-3 cells measured upto 24 hrs by LC-HRMS; assay type: ADME, organism-based; conditions: in vivo; method in brief: as §3
[12] = Drug uptake in mouse pancreas at ip administration xenografted with human PC-3 cells measured upto 24 hrs by LC-HRMS; assay type: ADME, organism-based; conditions: in vivo; method in brief: as §3
[13] = biological target: T1, Gastrin-releasing peptide receptor; assay: Displacement of 125 I- [Tyr4] from bombesin receptor 2 in human PC-3 cells assessed as inhibition by radioligand displacement assay; assay type: cell-based; method in brief: as §1
[14] = Cytotoxicity against human PC-3 cells assessed as inhibition of cell growth incubated for 72 hrs and followed by treated with compound continued incubation for further 72 hrs (double treatment) after retreatment of compound by CellTiter 96 aqueous assay; assay type: toxicity, cell-based; method in brief: as §2
PC-3 [15] = assay: Antitumor activity against human PC-3 cells xenografted in mouse assessed as median survival day at 1 mg/kg, ip administration for 33 days; assay type: functional; conditions: time 33 day
PC-3 [16] = assay: Antitumor activity against human PC-3 cells xenografted in mouse assessed as reduction in tumour volume relative to control; assay type: functional; design: scale not given: the % may be the effect or the level left
Method in brief: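 Acute study in mice bearing subcutaneous PC-3 tumours. Single i.p. dose (0.1 mL) 9 days after inoculation, at a mean tumour volume of 62 mm³. Eight per group, randomized. Conjugates at 2 mg/kg MMAE-content, free MMAE at 1 mg/kg, in 5 % DMSO in water; solvent controls. Calliper volume V = ab²×π/6. Sacrifice at 20 % weight loss or 2000 mm³.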

[17] = Biodistribution in liver of mouse xenografted with human PC-3 cells incubated for 24 hrs by LC-HRMS; assay type: ADME, organism-based; conditions: in vivo
Method in brief: (§4)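 Mice bearing s.c. PC-3 tumours given a single i.p. dose of 2 mg/kg; 3 mice per time point, sampled at 1, 6 and 24 h. Blood, tumour, liver, kidneys, heart, lungs and pancreas pooled per group and homogenised in water (1:2 w/v); supernatants analysed for MMAE by LC-HRMS; expressed as %ID/g.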

[18] = Biodistribution in kidney mouse xenografted with human PC-3 cells incubated for 24 hrs by LC-HRMS; assay type: ADME, organism-based; conditions: in vivo; method in brief: as §4
[19] = Biodistribution in mouse pancreas xenografted with human PC-3 cells assessed as parent compound by LC-HRMS; assay type: ADME, organism-based; conditions: in vivo; method in brief: as §4
[20] = Biodistribution in mouse xenografted with human PC-3 cells assessed as tumour environment incubated for 24 hrs by LC-HRMS; assay type: ADME, organism-based, Neoplasm; conditions: in vivo; method in brief: as §3
[21] = Biodistribution in mouse pancreas xenografted with human PC-3 cells by LC-HRMS relative to control; assay type: ADME, organism-based; conditions: in vivo
PC-3 [22] = assay: Antitumor activity against human PC-3 cells xenografted with mouse assessed as median survival days at 1 mg/kg, ip (reference value: 33 days)
[23] = Toxicity in mouse xenografted with human PC-3 cells assessed as change in body weight at 0.2 mg/kg, ip administered upto 23 days; assay type: organism-based; conditions: in vivo, 0.5 mg/kg, 552 h, in the assay text read “0.5 mg/kg” for “0.2 mg/kg”
Method in brief: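 Chronic dosing in mice bearing PC-3 xenografts. Free MMAE at 0.2 mg/kg (conjugates at 0.5 mg/kg MMAE-content), i.p. in 5 % DMSO in water on days 8, 11, 16 and 23 after inoculation. Seven per group; solvent controls. Body weight measured at the start and at periodic intervals.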

[24] = Toxicity in mouse xenografted with human PC-3 cells assessed as effect on liver 0.5 mg/kg, ip administered upto 23 days; conditions: in vivo, 552 h
[25] = Toxicity in mouse xenografted with human PC-3 cells assessed as body weight loss at 1 mg/kg, ip administered relative to control; assay type: organism-based; conditions: in vivo, 2 mg/kg, in the assay text read “2 mg/kg” for “1 mg/kg”
Method in brief: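 Toxicity in mice bearing subcutaneous PC-3 tumours after a single i.p. dose 9 days post-inoculation. Free drug at 1 mg/kg, conjugates at 2 mg/kg MMAE-content, in 5 % DMSO in water; solvent controls; eight per group. Body weight followed periodically. Endpoint at 20 % weight loss; behaviour (activity, coat, stool, paleness) also scored.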

PC-3 [26] = assay: Antitumor activity against human PC-3 cells xenografted with mouse assessed as median survival days at 2 mg/kg, ip (reference value: 33 days)
PC-3 [27] = assay: Antitumor activity against human PC-3 cells xenografted in mouse assessed as inhibition in tumour growth at 0.5 mg/kg, ip administered upto 23 days; assay type: functional, organism-based; conditions: time <= 23.0 day
Method in brief: (§5)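 Chronic study in mice bearing subcutaneous PC-3 tumours. Dosing began 8 days after cell inoculation, at a mean tumour volume of 93 mm³. Seven per group, randomized. Four i.p. doses (0.1 mL) on days 8, 11, 16 and 23 of 0.5 mg/kg MMAE-content, in 5 % DMSO in water for injection; controls got solvent. Tumour volume by calliper, V = ab²×π/6.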

PC-3 [28] = assay: Antitumor activity against human PC-3 cells xenografted in mouse assessed as reduction in tumour weight at 0.5 mg/kg, ip administered upto 23 days relative to control; assay type: functional; design: scale not given: the % may be the effect or the level left; conditions: time <= 23 day
PC-3 [29] = assay: Antitumor activity against human PC-3 cells xenografted in mouse assessed as reduction in tumour size at 0.5 mg/kg, ip administered upto 23 days relative to control; assay type: functional; design: scale not given: the % may be the effect or the level left; conditions: time <= 23 day; method in brief: as §5

T1 sequence (P30550 whole entry): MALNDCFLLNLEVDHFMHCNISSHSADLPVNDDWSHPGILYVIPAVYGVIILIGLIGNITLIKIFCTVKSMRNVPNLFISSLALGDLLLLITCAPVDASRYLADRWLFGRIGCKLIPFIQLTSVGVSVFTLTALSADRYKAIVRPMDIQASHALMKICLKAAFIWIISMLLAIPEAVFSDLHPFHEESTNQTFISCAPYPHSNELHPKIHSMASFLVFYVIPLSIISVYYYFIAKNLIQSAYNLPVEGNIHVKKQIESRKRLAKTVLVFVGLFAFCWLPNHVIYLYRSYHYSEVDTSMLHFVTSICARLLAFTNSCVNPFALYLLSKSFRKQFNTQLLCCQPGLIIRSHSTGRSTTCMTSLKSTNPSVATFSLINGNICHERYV

Row | Compound | IC50 [1] [nM] | IC50 at 72 h [2] [nM] | IC50 at 144 h [4] [nM] | IC50 at 144 h [6] [nM] | IC50 at 72 h [7] [nM] | IC50 at 144 h [8] [nM] | IC50 [13] [nM] | IC50 at 144 h [14] [nM] | Activity (PC-3 [16]) [%] | Drug uptake [20] | also measured
1 | CCCC[C@H](NC(=O)[C@H](CC(C)C)NC(=O)[C@H](Cc1c[nH]cn1)NC(=O)CNC(=O)[C@@H](NC(=O)[C@H](C)NC(=O)[C@H](CC1=CSC2C=CC=CC12)NC(=O)[C@H](CCC(N)=O)NC(=O)[C@H](CC(N)=O)NC(=O)CCOCCOCCOCCOCCNC(=O)[C@H](CSC1CC(=O)N(CCCCCC(=O)N[C@@H](CCC(=O)O)C(=O)N[C@H](C(=O)N[C@@H](CCCNC(N)=O)C(=O)Nc2ccc(COC(=O)N(C)[C@H](C(=O)N[C@H](C(=O)N(C)[C@@H]([C@@H](C)CC)[C@@H](CC(=O)N3CCC[C@H]3[C@H](OC)[C@@H](C)C(=O)N[C@H](C)[C@@H](O)c3ccccc3)OC)C(C)C)C(C)C)cc2)C(C)C)C1=O)NC(C)=O)C(C)C)C(N)=O (stereo not given in full) (I: Ac-C[PEG4]NQ[X2]AVGHL[Nle]-NH2 / II: EV[Cit][PABC][NMeV]V[Dil][Dolaproine]-X3; linker I:1-II:N via Hexanoyl(6-succinimido-3yl)) | 106 | 501 | 46.4 | 15.6 | 53.9 | 48.7 | 93.6 | 11.8 |  |  | Drug uptake [3]: Not Active; Drug uptake [5]: Not Active; Drug uptake [9]: Not Active; Drug uptake [10]: Not Active; Drug uptake [11]: Not Active; Drug uptake [12]: Not Active
2 | CC[C@H](C)[C@@H]([C@@H](CC(=O)N1CCC[C@H]1[C@H](OC)[C@@H](C)C(=O)N[C@H](C)[C@@H](O)c1ccccc1)OC)N(C)C(=O)[C@@H](NC(=O)[C@@H](NC)C(C)C)C(C)C (H-[NMeV]V[Dil][Dolaproine]-X3) |  | 10.1 | 0.2 | 0.4 | 3.4 | 0.2 |  | 0.3 | 15.9 | Active | Survival (PC-3 [15]): 24.5 days; Drug uptake [17]: Active; Drug uptake [18]: Active; Drug uptake [19]: 10.1%; Drug uptake [21]: 3.55%; Survival (PC-3 [22]): 24.5 days
3 | CC[C@H](C)[C@@H]([C@@H](CC(=O)N1CCC[C@H]1[C@H](OC)[C@@H](C)C(=O)N[C@H](C)[C@@H](O)c1ccccc1)OC)N(C)C(=O)[C@@H](NC(=O)[C@H](C(C)C)N(C)C(=O)OCc1ccc(NC(=O)[C@H](CCCNC(N)=O)NC(=O)[C@@H](NC(=O)[C@H](CCC(=O)O)NC(=O)CCCCCN2C(=O)CC(SC[C@H](NC(C)=O)C(=O)NCCOCCOCCOCCOCCC(=O)N[C@H](Cc3ccccc3)C(=O)N[C@@H](CCC(N)=O)C(=O)N[C@@H](CC3=CSC4C=CC=CC34)C(=O)N[C@@H](C)C(=O)N[C@H](C(=O)NCC(=O)N[C@@H](Cc3c[nH]cn3)C(=O)N[C@@H](CC(C)C)[C@@H](O)CC(=O)N[C@@H](CC(C)C)C(N)=O)C(C)C)C2=O)C(C)C)cc1)C(C)C (stereo not given in full) | 70.4 | 299 | 39.9 | 6 | 29.3 | 41 | 58.2 | 4 | 34.2 | Active | Activity [23]: Toxic; Activity [24]: Non-Toxic; Activity [25]: < 20%; Survival (PC-3 [26]): 42 days; Activity (PC-3 [27]): Active; Activity (PC-3 [28]): 26%; Activity (PC-3 [29]): 48%
